Among the data in ChEMBL document CHEMBL1121916, “Structure-activity relationships in dihydropteroate synthase inhibition by sulfanilamides. Comparison with the antibacterial activity” (J Med Chem, 1981) are EII50, GII50 and pKa values, retold here.

Data set [1] in a line: Inhibition of Escherichia coli (K12J53) Dihydopteroate synthase. Summed up:
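Ammonium sulfate fraction (30–70%) from alumina-disrupted E. coli K12J53 grown on brain-heart infusion agar at 37 °C; it contains both pyrophosphokinase and synthase. Read-out was [14C]dihydropteroate. The 50% inhibitory concentration came from 1/dpm vs. concentration plots, divided by p-aminobenzoate concentration (EII50).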

The test system of another data set is Escherichia coli. Nature of the data set: In vitro inhibition of Escherichia coli (K12J53) growth.
Data set [2] is described as follows: PKa value was measured. In kind it is physicochemical.

`Nc1ccc(S(=O)(=O)Nc2ncccn2)cc1` had an EII50 in data set [1] of 2.56. Compound `Cc1cc(C)n(C)/c(=N/S(=O)(=O)c2ccc(N)cc2)n1` displayed a GII50 with Escherichia coli of 52000. Also, the EII50 in data set [1] was found to be 26. On to `Nc1ccc(S(=O)(=O)NC(=O)c2ccccc2)cc1` [SULFABENZAMIDE], for which the pKa in data set [2] is 4.57. Besides, the EII50 in data set [1] came to 5.2. For `Cn1ccs/c1=N\S(=O)(=O)c1ccc(N)cc1`, the GII50 with Escherichia coli is above 10000. The same compound returned an EII50 in data set [1] of 13.4. For the compound `Nc1ccc(S(N)(=O)=O)cc1`, the EII50 in data set [1] was 25.

In the case of `N=C(N)NS(=O)(=O)c1ccc(N)cc1`, the EII50 in data set [1] was determined as 10.2. In the case of `Cc1cc(C)nc(NS(=O)(=O)c2ccc(N)cc2)n1` [SULFAMETHAZINE], the pKa in data set [2] stood at 7.51. In data set [1], this compound yielded an EII50 of 1.92.

In the data set with Escherichia coli, `CN(c1ncccn1)S(=O)(=O)c1ccc(N)cc1` had a GII50 of 10000. The compound further had an EII50 in data set [1] of 9.2. Compound `NC(=O)NS(=O)(=O)c1ccc(N)cc1` [SULFACARBAMIDE] came in with a pKa in data set [2] of 5.42. This compound also displayed an EII50 in data set [1] of 8.4. For `Nc1ccc(S(=O)(=O)Nc2nccs2)cc1` [SULFATHIAZOLE], in that order: 7.23 and 0.9. With `CC(=O)NS(=O)(=O)c1ccc(N)cc1` [SULFACETAMIDE], the pKa in data set [2] was found to be 5.38. In data set [1], this compound yielded an EII50 of 4.44.

`Cc1cc(C)nc(N(C)S(=O)(=O)c2ccc(N)cc2)n1` came in with an EII50 in data set [1] of 10.8. Compound `CN(c1ccccn1)S(=O)(=O)c1ccc(N)cc1` came in with a GII50 with Escherichia coli of 40000. In addition, the EII50 in data set [1] is 30. For `Cn1cccn/c1=N\S(=O)(=O)c1ccc(N)cc1`, in that order: above 100000 and 31.2. As for `N#CNS(=O)(=O)c1ccc(N)cc1`, the GII50 in the data set with Escherichia coli is above 50000. This compound also showed a pKa in data set [2] of 2.92. This compound also registered an EII50 in data set [1] of 8. On to `CN(c1nccs1)S(=O)(=O)c1ccc(N)cc1`, for which the GII50 in the data set on Escherichia coli was above 10000. For the same compound, the EII50 in data set [1] turned out to be 35.4. As to `Nc1ccc(S(=O)(=O)Nc2ccccn2)cc1` [SULFAPYRIDINE], the pKa in data set [2] amounted to 8.56. In addition, the EII50 in data set [1] came to 4.2. For `Cn1cccc/c1=N/S(=O)(=O)c1ccc(N)cc1`, the GII50 in the data set on Escherichia coli amounted to 30000. The same compound had an EII50 in data set [1] of 8. For `COc1cc(NS(=O)(=O)c2ccc(N)cc2)nc(OC)n1` [SULFADIMETHOXINE], the pKa in data set [2] was determined as 5.98. In data set [1], the EII50 is 0.85. For the compound `CN(C)S(=O)(=O)c1ccc(N)cc1`, the GII50 in the data set on Escherichia coli is above 35000. This compound also yielded an EII50 in data set [1] of 82. Take `Cc1nnc(NS(=O)(=O)c2ccc(N)cc2)s1` [SULFAMETHIZOLE]: in data set [2], the pKa came out at 5.22. This compound also registered an EII50 in data set [1] of 0.4. As for `CNS(=O)(=O)c1ccc(N)cc1`, in the data set on Escherichia coli, the GII50 was determined as 60000. The compound further returned a pKa in data set [2] of 10.8. Besides, in data set [1], the EII50 turned out to be 32.4.
